In assay [1] the target is T1, Retinoic acid receptor RXR-alpha (Homo sapiens) (UniProt P19793).
T1 sequence (whole entry): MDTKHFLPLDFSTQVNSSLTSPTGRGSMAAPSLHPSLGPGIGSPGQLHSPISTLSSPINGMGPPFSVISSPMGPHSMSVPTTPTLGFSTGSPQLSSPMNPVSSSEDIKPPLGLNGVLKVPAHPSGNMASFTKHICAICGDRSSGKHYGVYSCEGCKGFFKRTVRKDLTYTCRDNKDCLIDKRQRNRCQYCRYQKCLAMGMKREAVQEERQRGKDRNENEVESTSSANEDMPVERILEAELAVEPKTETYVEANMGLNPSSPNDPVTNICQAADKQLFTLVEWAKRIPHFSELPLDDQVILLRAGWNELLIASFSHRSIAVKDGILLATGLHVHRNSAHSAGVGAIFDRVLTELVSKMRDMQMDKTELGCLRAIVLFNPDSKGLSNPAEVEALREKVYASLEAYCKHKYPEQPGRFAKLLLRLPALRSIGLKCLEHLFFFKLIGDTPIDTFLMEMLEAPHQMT
In words: Antagonist activity against RXRalpha in human A549 cells assessed as inhibition of AKT phosphorylation at 5 and 10 uM after 24 hrs by Western blotting method. It is filed as cell-based. In a few lines: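 A549 or HepG2 cells were exposed to compound for 24 h, then with or without TNFα (20 ng/mL) for 30 min more. Lysates were immunoblotted for AKT activation. One of three to five similar experiments shown.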
Background: A western blot detects proteins with antibodies after separation by electrophoresis.

The test system of assay [2] is T2, Retinoic acid receptor RXR-alpha (Homo sapiens), P19793 [V298S].
T2 sequence (whole entry): T1 sequence (whole entry) with V298S
In words: Antagonist activity against RXRalpha V298S mutant (unknown origin) expressed in human HEK293T cells assessed as inhibition of 9-cis-RA-induced receptor transactivation at 1 to 10 uM after 18 hrs by luciferase reporter gene based mammalian one-hybrid assay. As to conditions: HEK-293T. It is filed as cell-based. In a few lines: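 HEK-293T cells co-transfected with pG5-Luc and an RXRα mutant vector (V298S as pBind fusion; A272W, C432W LBP mutants). […] Luciferase read-out. Mean ± SD.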
For orientation: In a reporter assay the amount or activity of a reporter protein is the signal.

A further assay deals with HepG2. In words: Induction of apoptosis in TNFalpha-stimulated human HepG2 cells assessed as PARP cleavage at 5 and 10 uM pre-treated for 24 hrs before TNFalpha addition by immunoblotting method. It is filed as functional, cell-based. In short, it runs like this:
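A549 or HepG2 cells were treated with compound for 24 h, with or without subsequent TNFα (20 ng/mL) for 30 min. Lysates were immunoblotted for PARP cleavage as the apoptosis marker. One of three to five similar experiments shown.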

The target in assay [3] is Retinoic acid receptor gamma (Homo sapiens) (UniProt P13631). Kind of assay: Antagonist activity against RARgamma ligand binding domain (unknown origin) expressed in human MCF7 cells assessed as inhibition of ATRA-induced receptor transactivation at 10 uM after 18 hrs by luciferase reporter gene based mammalian one-hybrid assay.
Assay [4] deals with T1, Retinoic acid receptor RXR-alpha (Homo sapiens). Kind of assay: Antagonist activity against RXRalpha delta80 mutant (unknown origin) expressed in human A549 cells assessed as reduction in TNFalpha-induced interaction of Myc-tagged RXRalpha- delta80 with p85alpha by co-immunoprecipitation assay. It is filed as cell-based. In short, it runs like this:
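A549 cells were transfected with Myc-RXRα-Δ80 (truncated RXRα mimic) and treated with or without TNFα and/or compound. Anti-Myc immunoprecipitates were immunoblotted for endogenous p85α and Myc-RXRα-Δ80. One of three to five similar experiments shown.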

Assay [5] relates to T3, Retinoic acid receptor RXR-alpha (Homo sapiens), P19793 [C432W].
T3 sequence (whole entry): T1 sequence (whole entry) with C432W
In words: Antagonist activity against RXRalpha C432W/F313A mutant (unknown origin) expressed in human HEK293T cells assessed as inhibition of constitutive receptor transactivation at 1 to 10 uM after 18 hrs by luciferase reporter gene based mammalian one-hybrid assay. As to conditions: HEK-293T.

In another assay the test system is MCF7. Kind of assay: Growth inhibition of tRXRalpha stably expressing human MCF7 cells at 2 to 10 uM after 48 hrs by MTT assay. The format is functional, cell-based.
Assay [6] addresses Nuclear receptor subfamily 4immunitygroup A member 1 (Homo sapiens) (UniProt P22736). In words: Antagonist activity against Nur77 ligand binding domain (unknown origin) expressed in human MCF7 cells assessed as inhibition of all-trans-RA-induced receptor transactivation at 10 uM after 18 hrs by luciferase reporter gene based mammalian one-hybrid assay. It is filed as cell-based. In a few lines: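 MCF-7 cells co-transfected with pG5-Luc and the pBind-LBD fusion: Nur77, RARγ or ER. Agonists were all-trans-RA 10⁻⁷ M for RARγ and Nur77, and propyl pyrazole triol 10 μM for ER. Compound at 10 μM for 18 h. Dual-luciferase read-out normalized to Renilla. Mean ± SD.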

Molecules are shown by their SMILES. Substitutions are numbered along the chain they refer to. Calls of active or inactive are those of the source. No cut-off for these calls is given here.

Sequence of Retinoic acid receptor gamma (Homo sapiens) (P13631 whole entry, looked up, the tested form may be a part): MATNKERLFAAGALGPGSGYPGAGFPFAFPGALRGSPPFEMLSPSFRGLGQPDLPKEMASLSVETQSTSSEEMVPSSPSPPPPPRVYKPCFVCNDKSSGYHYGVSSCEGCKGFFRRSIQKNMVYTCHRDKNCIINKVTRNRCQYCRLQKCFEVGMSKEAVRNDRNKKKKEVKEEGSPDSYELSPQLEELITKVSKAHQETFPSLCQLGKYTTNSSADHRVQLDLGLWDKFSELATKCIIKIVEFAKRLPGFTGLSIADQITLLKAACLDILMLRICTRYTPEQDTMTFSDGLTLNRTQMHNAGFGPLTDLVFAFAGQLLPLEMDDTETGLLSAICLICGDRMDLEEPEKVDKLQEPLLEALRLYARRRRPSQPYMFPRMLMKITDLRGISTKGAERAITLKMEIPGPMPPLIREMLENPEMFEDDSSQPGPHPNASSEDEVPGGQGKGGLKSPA
Sequence of Nuclear receptor subfamily 4immunitygroup A member 1 (Homo sapiens) (P22736 whole entry, the tested form may be a part): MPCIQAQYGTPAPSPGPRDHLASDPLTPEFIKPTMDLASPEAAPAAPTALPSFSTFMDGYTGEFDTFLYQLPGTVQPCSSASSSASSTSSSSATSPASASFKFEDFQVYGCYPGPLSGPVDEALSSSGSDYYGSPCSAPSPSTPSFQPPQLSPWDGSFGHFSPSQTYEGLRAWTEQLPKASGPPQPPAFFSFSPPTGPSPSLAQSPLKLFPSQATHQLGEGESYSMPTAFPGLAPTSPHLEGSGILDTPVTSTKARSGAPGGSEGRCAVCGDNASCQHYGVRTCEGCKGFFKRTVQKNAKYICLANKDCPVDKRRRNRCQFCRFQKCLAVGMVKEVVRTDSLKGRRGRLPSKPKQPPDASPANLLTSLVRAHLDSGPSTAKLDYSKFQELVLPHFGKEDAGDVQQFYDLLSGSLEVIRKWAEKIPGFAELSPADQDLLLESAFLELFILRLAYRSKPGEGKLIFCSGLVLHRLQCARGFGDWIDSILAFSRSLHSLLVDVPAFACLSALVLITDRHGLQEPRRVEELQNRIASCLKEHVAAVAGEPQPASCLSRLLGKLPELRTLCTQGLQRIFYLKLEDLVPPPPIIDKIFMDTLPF

As for `Cc1cc(=O)oc2c(/C=N/NC(=O)CSc3nc4ccccc4s3)c(O)ccc12`, the inhibition result in assay [1] and in assay [5] was “Dose-dependent effect” in each case. Besides, the inhibition result in assay [2] and in assay [6] was “inactive” throughout. For the same compound, the result in the assay with HepG2 was Active. Moreover, the inhibition entry in assay [3] and in assay [4] was “Active” in each case. The “growth inhibition (GI)” value in the assay with MCF7 is “Active”.
